Test results as given in ChEMBL document CHEMBL4610089, “Bulbimidazoles A-C, Antimicrobial and Cytotoxic Alkanoyl Imidazoles from a Marine Gammaproteobacterium Microbulbifer Species” (J Nat Prod, 2020).

Tests used:
Staphylococcus aureus = assay: Antibacterial activity against Staphylococcus aureus FDA209P JC-1 assessed as reduction in microbial growth after 20 hrs by liquid microculture method; type: functional; conditions: FDA209P JC-1, 20 h
Method in brief: (§1)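 Broth microdilution MIC: twofold serial dilutions of compound were made across the plate, with the solvent vehicle kept at 0.5% of the final culture volume. The inoculum came from a log-phase culture. Plates were incubated at 37 °C for 20 h and growth was read as absorbance at 650 nm, in triplicate. Kanamycin sulfate was the reference drug.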

Kocuria rhizophila = assay: Antibacterial activity against Kocuria rhizophila ATCC9341 assessed as reduction in microbial growth after 20 hrs by liquid microculture method; type: functional; conditions: ATCC9341, 20 h; method in brief: as §1
Trichophyton rubrum = assay: Antifungal activity against Trichophyton rubrum NBRC5467 assessed as reduction in microbial growth after 20 hrs by liquid microculture method; type: functional; conditions: NBRC5467, 20 h
Method in brief: (§2)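 Antifungal MIC by twofold serial dilution in microplates: vehicle at 0.5% of final volume, inoculum from a log-phase culture, incubation at 25 °C. Growth was read as absorbance at 650 nm in triplicate. Amphotericin B was the reference drug.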

[1] = tested on: Colletotrichum gloeosporioides; assay: Antifungal activity against Glomerella cingulata NBRC5907 assessed as reduction in microbial growth after 20 hrs by liquid microculture method; type: functional; conditions: NBRC5907, 20 h; method in brief: as §2
Candida albicans = assay: Antifungal activity against Candida albicans NBRC0197 assessed as reduction in microbial growth after 20 hrs by liquid microculture method; type: functional; conditions: NBRC0197, 20 h; method in brief: as §2
Tenacibaculum maritimum = assay: Antibacterial activity against Tenacibaculum maritimum NBRC16015 assessed as reduction in microbial growth after 20 hrs by liquid microculture method; type: functional; conditions: NBRC16015, 20 h
Method in brief: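 Twofold serial-dilution microculture MIC: vehicle at 0.5% of final volume, log-phase inoculum, incubation at 24 °C. Growth was read as absorbance at 650 nm in triplicate. Sulfamethoxazole was the reference drug.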

P388 = assay: Cytotoxicity against mouse P388 cells assessed as reduction in cell viability after 72 hrs by XTT assay; type: functional, cell-based; conditions: P388, 72 h
Method in brief: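 P388 cells were grown in RPMI-1640 with L-glutamine, 10% FBS and 0.1 mg/mL gentamicin sulfate. They were seeded in 96-well round-bottom plates and exposed to compound in 200 μL cultures for 72 h at 37 °C under 5% CO2. Medium containing XTT (1 mg/mL) and PMS (40 μg/mL) was then added for 4 h, the medium was aspirated, and formazan was read at 450 nm. Growth inhibition was calculated per concentration, with doxorubicin as the reference.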

Escherichia coli = assay: Antibacterial activity against Escherichia coli NIHJ JC-2 assessed as reduction in microbial growth after 20 hrs by liquid microculture method; type: functional; conditions: NIHJ JC-2, 20 h; method in brief: as §1
[2] = tested on: Agrobacterium tumefaciens; assay: Antibacterial activity against Rhizobium radiobacter NBRC14554 assessed as reduction in microbial growth after 20 hrs by liquid microculture method; type: functional; conditions: NBRC14554, 20 h
Method in brief: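 Broth microdilution MIC: twofold serial compound dilutions, vehicle at 0.5% of final volume, log-phase inoculum. Incubated at 37 °C for 20 h, with absorbance read at 650 nm in triplicate. Sulfamethoxazole was the reference drug.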

| MIC (Staphylococcus aureus) | MIC (Kocuria rhizophila) | MIC (Trichophyton rubrum) | MIC [1] | MIC (Candida albicans) | MIC (Tenacibaculum maritimum) | MIC (Escherichia coli) | MIC [2] | Compound | IC50 (P388) |
| --- | --- | --- | --- | --- | --- | --- | --- | --- | --- |
| 3.12 µg/mL | 1.56 µg/mL | 3.12 µg/mL | 3.12 µg/mL | 6.25 µg/mL | 12.5 µg/mL | > 100 µg/mL | > 100 µg/mL | CC(C)CCCCCCC(=O)c1c[nH]cn1 | 7 µM |
| 1.56 µg/mL | 0.78 µg/mL | 1.56 µg/mL | 1.56 µg/mL | 12.5 µg/mL | 6.25 µg/mL | > 100 µg/mL | > 100 µg/mL | CCCCCCCCCC(=O)c1c[nH]cn1 | 5.8 µM |
| 1.56 µg/mL | 0.78 µg/mL | 0.78 µg/mL | 1.56 µg/mL | 6.25 µg/mL | 3.12 µg/mL | > 100 µg/mL | > 100 µg/mL | CCC(C)CCCCCCC(=O)c1c[nH]cn1 (racemic) | 5 µM |
